From ChEMBL document CHEMBL1145462, “In vivo pharmacodynamic activity of the glycopeptide dalbavancin” (Antimicrob Agents Chemother, 2007)
Values after ≈ are worked out from the molar mass of the structure shown.

Key:
Streptococcus pneumoniae [1] = assay: Bactericidal activity in Streptococcus pneumoniae ATCC 10813 infected non-neutropenic mouse thigh infection model assessed as drug level causing 2-log reduction of bacterial count at 2.03 mg/kg/6days; assay type: functional
Staphylococcus aureus [2] = assay: AUC/MIC ratio of Staphylococcus aureus 33591 infected neutropenic mouse thigh infection model at 74 mg/kg, ip administered every 72 hrs by static effect experiment; assay type: functional; settings: route intraperitoneal
Streptococcus pneumoniae [3] = assay: AUC/MIC ratio of Streptococcus pneumoniae 1293 infected neutropenic mouse thigh infection model at 0.44 mg/kg, ip administered every 24 hrs by static effect experiment; assay type: functional; settings: route intraperitoneal
Staphylococcus aureus [4] = assay: AUC/MIC ratio of methicillin-resistant Staphylococcus aureus infected neutropenic mouse thigh infection model at 37.7 mg/kg, ip administered every 24 hrs by static effect experiment; assay type: functional; settings: route intraperitoneal
Streptococcus pneumoniae [5] = assay: Bactericidal activity in ip dosed penicillin-susceptible Streptococcus pneumoniae ATCC 10813 infected neutropenic mouse thigh infection model assessed as reduction of colony count after 48 hrs by time kill study; assay type: functional, Thigh muscle
Outline: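 Neutropenic mice with thigh infection treated 2 h post-inoculation with single ip doses of 0.625, 1.25, 2.5, 5 or 10 mg/kg. Two mice per time point, sampled 0.5–96 h, with untreated controls. Thighs processed for CFU, reported as mean ± standard deviation log10 CFU/thigh.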

Staphylococcus aureus [6] = assay: AUC/MBC ratio of methicillin-resistant Staphylococcus aureus infected neutropenic mouse thigh infection model at 43 mg/kg, ip administered every 72 hrs by static effect experiment; assay type: functional; settings: route intraperitoneal
Staphylococcus aureus [7] = assay: AUC/MBC ratio of Staphylococcus aureus 33591 infected neutropenic mouse thigh infection model at 33.5 mg/kg, ip administered every 24 hrs by 2-log killing experiment; assay type: functional; settings: route intraperitoneal
Staphylococcus aureus [8] = assay: AUC/MBC ratio of Staphylococcus aureus 31005 infected neutropenic mouse thigh infection model at 49.3 mg/kg, ip administered every 24 hrs by static effect experiment; assay type: functional; settings: route intraperitoneal
Streptococcus pneumoniae [9] = assay: AUC/MIC ratio of Streptococcus pneumoniae 1329 infected neutropenic mouse thigh infection model at 1.45 mg/kg, ip administered every 24 hrs by 2-log killing experiment; assay type: functional; settings: route intraperitoneal
[10] = Cmax in bacterial pathogen-infected neutropenic Swiss ICR mouse thigh infection model at 20 mg/kg, ip; assay type: ADME, organism-based; design: dose 20 mg/kg, route intraperitoneal; settings: in vivo
Outline: (§1)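 Thigh-infected neutropenic mice received single intraperitoneal doses (2.5, 5, 10, 20, 40, 80 mg/kg; 0.2 ml/dose). Blood was drawn by retroorbital aspiration from groups of three mice at 0.5, 1, 2, 4, 6, 24, 48, 72 and 96 h. Plasma levels were measured by microbiologic assay with Bacillus subtilis (detection limit 0.10 mg/liter). Noncompartmental analysis was used: half-life by linear least-squares regression, AUC by trapezoidal rule.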

Staphylococcus aureus [11] = assay: AUC/MIC ratio of Staphylococcus aureus 33591 infected neutropenic mouse thigh infection model at 93 mg/kg, ip administered every 72 hrs by 1-log killing experiment; assay type: functional; settings: route intraperitoneal
Streptococcus pneumoniae [12] = assay: AUC/MIC ratio of Streptococcus pneumoniae 1325 infected neutropenic mouse thigh infection model at 0.99 mg/kg, ip administered every 72 hrs by 1-log killing experiment; assay type: functional; settings: route intraperitoneal
Staphylococcus aureus [13] = assay: AUC/MIC ratio of Staphylococcus aureus Smith infected neutropenic mouse thigh infection model at 33.5 mg/kg, ip administered every 24 hrs by static effect experiment; assay type: functional; settings: route intraperitoneal
Staphylococcus aureus [14] = assay: AUC/MIC ratio of Staphylococcus aureus 33591 infected neutropenic mouse thigh infection model at 22.3 mg/kg, ip administered every 24 hrs by static effect experiment; assay type: functional; settings: route intraperitoneal
Staphylococcus aureus [15] = assay: AUC/MBC ratio of Staphylococcus aureus Smith infected neutropenic mouse thigh infection model at 50.7 mg/kg, ip administered every 24 hrs by 1-log killing experiment; assay type: functional; settings: route intraperitoneal
Staphylococcus aureus [16] = assay: AUC/MIC ratio of Staphylococcus aureus ATCC 25923 infected neutropenic mouse thigh infection model at 42.7 mg/kg, ip administered every 24 hrs by static effect experiment; assay type: functional; settings: route intraperitoneal
Staphylococcus aureus [17] = assay: Antibacterial activity against Staphylococcus aureus 33591 by microdilution method; assay type: functional
Outline: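 MICs in duplicate on at least two occasions by standard CLSI broth microdilution; S. aureus grown and quantified in Mueller-Hinton broth/agar.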

Streptococcus pneumoniae [18] = assay: AUC/MIC ratio of Streptococcus pneumoniae 1325 infected neutropenic mouse thigh infection model at 1.6 mg/kg, ip administered every 24 hrs by 1-log killing experiment; assay type: functional; settings: route intraperitoneal
Streptococcus pneumoniae [19] = assay: AUC/MIC ratio of Streptococcus pneumoniae 1199 infected neutropenic mouse thigh infection model at 0.57 mg/kg, ip administered every 24 hrs by 2-log killing experiment; assay type: functional; settings: route intraperitoneal
Staphylococcus aureus [20] = assay: AUC/MIC ratio of Staphylococcus aureus ATCC 25923 infected neutropenic mouse thigh infection model at 185 mg/kg, ip administered every 72 hrs by 1-log killing experiment; assay type: functional; settings: route intraperitoneal
[21] = Cmax in bacterial pathogen-infected neutropenic Swiss ICR mouse thigh infection model at 40 mg/kg, ip; assay type: ADME, organism-based; design: dose 40 mg/kg, route intraperitoneal; settings: in vivo; outline: as §1
[22] = Half life in bacterial pathogen-infected neutropenic Swiss ICR mouse thigh infection model at 2.5 mg/kg, ip; assay type: ADME, organism-based; design: dose 2.5 mg/kg, route intraperitoneal; settings: in vivo
Outline: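 Single ip dose (0.2 ml) given to thigh-infected neutropenic ICR Swiss mice. Retro-orbital blood taken from groups of three at 0.5–96 h; plasma assayed microbiologically with Bacillus subtilis (detection limit 0.10 mg/liter). Half-life derived by linear least-squares regression within a noncompartmental analysis.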

Staphylococcus aureus [23] = assay: Bactericidal activity in ip dosed […] Staphylococcus aureus ATCC 29213 infected neutropenic mouse thigh infection model assessed as reduction of colony count after 96 hrs by time kill study; assay type: functional, Thigh muscle
Outline: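 Neutropenic mice (cyclophosphamide ip 150 mg/kg day −4, 100 mg/kg day −1, then every 48 h) infected in thigh with 0.1 ml log-phase inoculum (10^6.6–10^7.6 CFU/ml) under halothane. Single ip doses of 5, 10, 20, 40, or 80 mg/kg were given 2 h later. Two mice sampled at 0.5–96 h. Thighs processed for CFU, reported as mean ± SD log10 CFU/thigh.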

Staphylococcus aureus [24] = assay: AUC/MIC ratio of Staphylococcus aureus ATCC 25923 infected neutropenic mouse thigh infection model at 214 mg/kg, ip administered every 72 hrs by 2-log killing experiment; assay type: functional; settings: route intraperitoneal
Staphylococcus aureus [25] = assay: AUC/MIC ratio of Staphylococcus aureus 33591 infected neutropenic mouse thigh infection model at 114 mg/kg, ip administered every 72 hrs by 2-log killing experiment; assay type: functional; settings: route intraperitoneal
Streptococcus pneumoniae [26] = assay: Bactericidal activity against penicillin-susceptible Streptococcus pneumoniae ATCC 10813 infected neutropenic Swiss ICR mouse thigh infection model assessed as drug level causing 2-log reduction of bacterial count at 1.26 mg/kg, ip dosed every 36 hrs; assay type: functional; settings: route intraperitoneal
Outline: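 Neutropenic mice (cyclophosphamide ip 150 mg/kg day −4, 100 mg/kg day −1, then every 48 h) received 0.1 ml log-phase inoculum per thigh under halothane. Intraperitoneal dalbavancin started 2 h later and was given for 6 days at q12h, q24h, q36h or q72h, two mice per regimen. Thigh CFU were counted at 144 h. Endpoint doses relative to start-of-therapy counts came from Hill-model nonlinear regression and are expressed per 24 h.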

Staphylococcus aureus [27] = assay: AUC/MBC ratio of Staphylococcus aureus 33591 infected neutropenic mouse thigh infection model at 22.3 mg/kg, ip administered every 24 hrs by static effect experiment; assay type: functional; settings: route intraperitoneal

With `CN[C@H]1C(=O)N[C@@H]2Cc3ccc(cc3)Oc3cc4cc(c3O[C@@H]3O[C@H](C(=O)O)[C@@H](O)[C@H](O)[C@H]3NC(=O)CCCCCCCCC(C)C)Oc3ccc(cc3Cl)[C@@H](O)[C@@H]3NC(=O)[C@H](NC(=O)[C@@H]4NC(=O)[C@@H](NC2=O)c2cc(cc(O)c2Cl)Oc2cc1ccc2O)c1ccc(O)c(c1)-c1c(O[C@H]2O[C@H](CO)[C@@H](O)[C@H](O)[C@@H]2O)cc(O)cc1[C@@H](C(=O)NCCCN(C)C)NC3=O` [DALBAVANCIN] the Activity (Streptococcus pneumoniae [1]) was 2.66, the RatioAUC/MIC (Staphylococcus aureus [2]) was 123 and the RatioAUC/MIC (Streptococcus pneumoniae [3]) was 17.4. It also gave a RatioAUC/MIC (Staphylococcus aureus [4]) of 374, an Activity (Streptococcus pneumoniae [5]) of 4 and a Ratio (Staphylococcus aureus [6]) of 35.3. The Ratio (Staphylococcus aureus [7]) was 74.3, the Ratio (Staphylococcus aureus [8]) was 242 and the RatioAUC/MIC (Streptococcus pneumoniae [9]) was 26.7. The Cmax [10] was 190 µg/mL, the RatioAUC/MIC (Staphylococcus aureus [11]) was 160 and the RatioAUC/MIC (Streptococcus pneumoniae [12]) was 8.8. It also gave a RatioAUC/MIC (Staphylococcus aureus [13]) of 156, a RatioAUC/MIC (Staphylococcus aureus [14]) of 96.2 and a Ratio (Staphylococcus aureus [15]) of 119. The RatioAUC/MIC (Staphylococcus aureus [16]) was 216, the MBC (Staphylococcus aureus [17]) was 0.25 µg/mL (≈ 0.138 µM) and the MIC (Staphylococcus aureus [17]) was 0.12 µg/mL (≈ 0.0661 µM). The RatioAUC/MIC (Streptococcus pneumoniae [18]) was 31.8, the RatioAUC/MIC (Streptococcus pneumoniae [19]) was 22.7 and the RatioAUC/MIC (Staphylococcus aureus [20]) was 317. For the same compound, the Cmax [21] was 385 µg/mL, the half-life [22] was 13.1 h and the Activity (Staphylococcus aureus [23]) was 4. It also gave a RatioAUC/MIC (Staphylococcus aureus [24]) of 367, a RatioAUC/MIC (Staphylococcus aureus [25]) of 195 and an Activity (Streptococcus pneumoniae [26]) of 1.81. For the same compound, the Ratio (Staphylococcus aureus [27]) was 46.
